From PubChem BioAssay
Most compounds without a hit are left out; they make up all but 4.3% or so of the library.
TAAR1 agonist – agonists of human TAAR1; CHO RD-HGA16 TAAR1, Fluo-8 calcium fluorescence; vehicle wells 0%, saturating PEA agonist 100%; activation, % at 3 µM; 360,000 tested, 0.99% active;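 active = activation above the mean activation of all test compounds in the run plus 3 SD, cut at about 38% in these data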
Target sequence (Q96RJ0 whole entry, looked up): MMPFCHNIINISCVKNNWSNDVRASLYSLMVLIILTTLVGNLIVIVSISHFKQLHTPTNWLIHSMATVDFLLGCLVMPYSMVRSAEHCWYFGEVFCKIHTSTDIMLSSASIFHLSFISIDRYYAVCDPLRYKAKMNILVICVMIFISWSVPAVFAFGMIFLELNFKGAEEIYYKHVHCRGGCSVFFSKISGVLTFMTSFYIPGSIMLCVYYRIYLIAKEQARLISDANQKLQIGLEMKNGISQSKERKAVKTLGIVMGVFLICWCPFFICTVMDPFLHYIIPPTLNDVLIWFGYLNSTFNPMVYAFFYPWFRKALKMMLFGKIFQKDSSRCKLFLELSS
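Signal – calcium-sensitive Fluo-8 signal, excitation 470-495, emission 515-575 nm · System – RD-HGA16 (CHO) cells co-expressing Gα16 and hTAAR1 · Incubation – 17-24 h seeding, 75 min 37 °C dye, 30 min RT · Compound dosing – 3 µM single concentration · Repeats – no replicates (n 1)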
OX1R antag-1 – antagonists of human orexin 1 receptor (OX1R). 330,000 tested, 1.8% active. O43613. AID 485270. inhibition, % at 6.6 µM. OX1R-expressing cells, FRET antagonist read-out; in the data active = inhibition mostly above about 38%, no sharp cut-off; inactive = mostly below about 40%
TAAR1 antag – antagonists of human TAAR1. CHO RD-HGA16 TAAR1, Fluo-8 calcium fluorescence, antagonist. inhibition, % at 3 µM. 360,000 tested, 1.5% active. AID 624466;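 active = inhibition above a per-plate cutoff, the mean inhibition of test compounds on that plate plus 3 SD, cut at about 49% in these data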
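Assay system: CHO-derived RD-HGA16 cells stably expressing human TAAR1 plus Gα16. Timing: 140 s kinetic read after compound, 140 s after agonist. Technique: kinetic Fluo-8 calcium fluorescence measurement. Measure: % inhibition of agonist calcium response.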
OX1R antag-2 – antagonists of human orexin 1 receptor; CHO/OX1R cells, Fluo-8 calcium fluorescence, orexin A; inhibition, % at 5 µM; 330,000 tested, 0.43% active;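 active = inhibition above its plate's threshold, mean inhibition of all tested compounds on the plate plus 3 SD, cut at about 37% in these data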
GalR3 antagonist – antagonists of human GalR3. O60755. HEK293 GalR3-CNG cAMP membrane potential fluorescence; galR3 body fused to GalR1 C-terminus. inhibition, % at 3 µM. 360,000 tested, 0.44% active. AID 651719;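 active = inhibition above the screen-wide average plus 3 SD, cut at about 13% in these data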;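 also: forskolin and galanin both at EC90 stimulate the cells; cAMP rise reported by CNG channel membrane potential dye signal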
CHO parental Ca – counter-screen: ATP calcium response change in parental CHO cells | parental CHO-K1, ATP-induced calcium, Fluo-8 fluorescence | inhibition, % at 5.6 µM | 330,000 tested, 0.63% active | AID 463079;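 active = inhibition above that plate's mean sample inhibition plus 3 SD, cut at about 26% in these data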
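Assay system: untransfected parental CHO cell line. Also added: ATP agonist challenge. Dosing: one dose, 5.6 µM nominal. Measured by: Fluo-8 fluorescence. Read-out: % inhibition. Benchmarks: ATP wells versus no-ATP DMSO wells. Repeats: no replicates.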
TAAR1 ag confirm – human TAAR1 agonism, confirmed | CHO RD-HGA16 TAAR1, Fluo-8 calcium fluorescence; scaled: DMSO 0%, maximal phenethylamine 100% | 2,400 tested, 82% active | shares compounds with TAAR1 agonist | activation, % at 3 µM;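 active = activation above a cutoff set at the run's mean compound activation plus 3 SD, cut at about 39% in these data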
Ga16 nonsel ag – nonselective agonist in parental cells, TAAR1 agonist counter-screen | shares compounds with TAAR1 agonist | CHO-Ga16 parental, Fluo-8 calcium fluorescence; normalized to maximal ATP response, DMSO zero | activation, % at 3 µM | 2,400 tested, 50% active | AID 651787;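 active = activation above the run cutoff, the mean activation over all tested wells plus 3 SD, cut at about 12% in these data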
TAAR1 desensitize – human TAAR1 agonist that also desensitizes the receptor. inhibition, % at 3 µM. shares compounds with TAAR1 agonist. AID 651951. CHO RD-HGA16 hTAAR1, Fluo-8 calcium, beta-PEA response inhibition. 2,400 tested, 46% active;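 active = inhibition above the run cutoff, the mean inhibition of all test compounds plus 3 SD, cut at about 49% in these data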;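 also: beta-PEA stimulus applied at its EC80; loss of beta-PEA calcium signal after compound pretreatment read as receptor desensitization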
Ga16 nonsel ant – nonselective Ga16 antagonism, counter-screen. shares compounds with TAAR1 agonist. CHO-Ga16 ATP-induced calcium, Fluo-8 fluorescence. inhibition, % at 3 µM. 2,400 tested, 39% active;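 active = inhibition above the plate's mean compound inhibition plus 3 SD, computed per plate, cut at about 22% in these data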
Of the large screens only hits and unclear results are named; the others gave an inactive call (follow-up assays come after a bar, where shown).

C=CCSc1nc(C)c(CC=C)c(=O)[nH]1	none
COc1ccc(C(=O)NC(=S)Nc2ccc(S(N)(=O)=O)cc2)cc1	none
O=C(O)c1cccc(NC(=S)NC(=O)c2ccc3ccccc3c2)c1	TAAR1 agonist 73 | TAAR1 ag confirm inactive | Ga16 nonsel ag 31 | TAAR1 desensitize inactive | Ga16 nonsel ant inactive
O=S(=O)(c1ccc(NC(=S)NCCc2ccccc2)cc1)N1CCOCC1	TAAR1 agonist 74.2 | TAAR1 ag confirm 85.7 | Ga16 nonsel ag 13.0 | TAAR1 desensitize 65.3 | Ga16 nonsel ant 26.4
O=C(CSCc1c(F)cccc1Cl)NCCc1ccccc1	TAAR1 agonist 43.0 | TAAR1 ag confirm 79.5 | Ga16 nonsel ag inactive | TAAR1 desensitize inactive | Ga16 nonsel ant inactive
CCOC(=O)c1c(NC(=O)C(C)N2CCN(C(=O)c3ccco3)CC2)sc2c1CCCC2 (configuration not stated)	TAAR1 agonist 84, TAAR1 antag 87, OX1R antag-2 66, CHO parental Ca 60 | TAAR1 ag confirm 42 | Ga16 nonsel ag 37 | TAAR1 desensitize 71 | Ga16 nonsel ant 59
O=C(Cn1nc(C(=O)O)c2ccccc2c1=O)Nc1cccc(S(=O)(=O)N2CCOCC2)c1	none
Cc1cccc(-n2c(SCC(=O)c3c(N)n(C4CC4)c(=O)[nH]c3=O)nnc2N2CCOCC2)c1	none
Cc1cccc2nc(-c3ccccc3)c(-c3ccc(CN4CCC(c5nc6ccccc6[nH]5)CC4)cc3)nc12	none (no result: OX1R antag-1, OX1R antag-2, CHO parental Ca)
O=C(NCc1ccccc1)C(=O)NCC1OCCN1S(=O)(=O)c1ccc2c(c1)OCCO2 (configuration not stated)	none (no result: GalR3 antagonist)
COc1cccc(C(=O)c2ccccc2C(=O)O)c1	none (no result: OX1R antag-1, OX1R antag-2, CHO parental Ca)
O=C(Cc1ccccc1)NC(NCCc1ccccc1)C(Cl)(Cl)Cl (configuration not stated)	TAAR1 agonist 44 | TAAR1 ag confirm 50 | Ga16 nonsel ag inactive | TAAR1 desensitize inactive | Ga16 nonsel ant inactive
CCC(C)NC(=O)[C@@H]1CSC2c3ccccc3C(=O)N21 (some centres not stated)	none
CCN(CC)CCNC(=O)c1ccc(NC(=O)c2ccc(C(=O)c3ccccc3)cc2)cc1	none
Fc1ccc2nc(C3CCN(Cc4nc(CC5CC5)no4)CC3)[nH]c2c1	none
O=C(Nc1cc(C(F)(F)F)ccc1Cl)c1ccc(NC(=O)C(F)(F)F)cc1	none
Cc1cc(C)cc(N(C(=O)c2csnn2)C(C(=O)NC2CCCC2)c2ccccn2)c1 (configuration not stated)	none
Cc1cc(NS(=O)(=O)c2c(C)[nH]c(=O)[nH]c2=O)ccc1Br	TAAR1 agonist 73 (no result: OX1R antag-1, OX1R antag-2, CHO parental Ca) | TAAR1 ag confirm inactive | Ga16 nonsel ag inactive | TAAR1 desensitize inactive | Ga16 nonsel ant inactive
Cc1ccc(S(=O)(=O)C2(C(=O)NCCc3ccccc3)CC2)cc1	TAAR1 agonist 50 | TAAR1 ag confirm 82 | Ga16 nonsel ag inactive | TAAR1 desensitize inactive | Ga16 nonsel ant inactive
Cc1cccc(C(=O)Nc2cccc3cccnc23)c1	none (no result: OX1R antag-1, OX1R antag-2, CHO parental Ca)
c1ccc(C2OCC3(CO2)COC(c2ccccc2)OC3)cc1 (configuration not stated)	TAAR1 agonist 59 | TAAR1 ag confirm inactive | Ga16 nonsel ag inactive | TAAR1 desensitize inactive | Ga16 nonsel ant inactive
O=C(Cc1ccccc1)NC(=S)Nc1cccc(C(F)(F)F)c1	TAAR1 agonist 55 | TAAR1 ag confirm inactive | Ga16 nonsel ag 15 | TAAR1 desensitize inactive | Ga16 nonsel ant inactive
CCCCN1C(=O)C(CC(=O)NCC2CCCCC2)CC(C(=O)N(CC)CC)=C1C (configuration not stated)	none (no result: OX1R antag-1, OX1R antag-2, CHO parental Ca)
CN(CC(=O)Nc1c(Cl)cccc1Cl)C(=O)c1ccccc1-c1nc2ccccc2s1	none
